Data set [1] has as its system Plasma. Nature of the data set: Drug uptake in albino F344/DuCrlCrlj rat assessed as radioactivity in aspartic acid in plasma protein at 10 mg/kg, po administered for 5 days by accelerator mass spectrometry analysis. It is filed as ADME, organism-based. The arrangement: dose 10 mg/kg, dosed compound name [14C]CS-1036, route oral. Conditions: in vivo, 120 h; call rule not given here. In outline: (§1)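 Rats were dosed orally with [14C]CS-1036 at 10 mg/kg/day for 5 days. Pooled plasma protein was washed and HCl-hydrolysed, then PTC-derivatized. It was separated by HPLC (40°C, gradient, UV 254 nm) and fractionated every 6 s over 0–15 min. Fraction 14C was measured by AMS after subtracting matching control-plasma fractions. Peaks were assigned by retention time against amino acid standards, and each fraction was expressed as % of injected radioactivity.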

The nature of data set [2]: Systemic absorption of acarbose estimated from drug excretion in human urine. It is filed as ADME. The arrangement: dosed compound name acarbose.
In data set [3] the test system is Plasma. In words: Drug uptake in albino F344/DuCrlCrlj rat assessed as radioactivity in glutamic acid in plasma protein at 10 mg/kg, po administered for 5 days by accelerator mass spectrometry analysis. It is filed as ADME, organism-based. The arrangement: dose 10 mg/kg, dosed compound name [14C]CS-1036, route oral. Conditions: in vivo, 120 h. Put shortly: as §1

The nature of data set [4]: Drug uptake in albino F344/DuCrlCrlj rat assessed as radioactivity in oleic acid in adipose tissue homogenates at 10 mg/kg, po administered for 4 days by LC-MS/MS spectra analysis. Conditions: in vivo, 96 h.
Another data set has as its system Intestine. In words: Drug metabolism in po dosed rat in intestinal flora treated with [14C]CS-1036 by liquid scintillation counting. Format: ADME, organism-based. The arrangement: dosed compound name [14C]CS-1036. Conditions: in vivo.
Another data set deals with Rattus norvegicus. Nature of the data set: Half life in po dosed rat dosed and assessed as 1,4-dideoxy-1,4-imino-D-arabinitol level (M1). Format: ADME, organism-based. The arrangement: dosed compound name M1. Conditions: in vivo.
Data set [5] has as its system Plasma. Nature of the data set: Drug level in albino F344/DuCrlCrlj rat plasma treated with [14C]CS-1036 at 10 mg/kg, po after 8 to 72 hrs by liquid scintillation counting. Format: ADME, organism-based. The arrangement: dose 10 mg/kg, dosed compound name [14C]CS-1036, route oral. Conditions: in vivo.
Data set [6] has as its system Plasma. Nature of the data set: Drug metabolism in albino F344/DuCrlCrlj rat plasma protein treated with at 10 mg/kg, po of [14C]CS-1036 administered for 5 days by liquid scintillation counting. Format: ADME, organism-based. The arrangement: dose 10 mg/kg, dosed compound name [14C]CS-1036, route oral. Conditions: in vivo, 120 h. In outline:
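Male F344/DuCrlCrlj rats (n = 3) received oral [14C]CS-1036 at 10 mg/kg/day for 5 days at 24-h intervals, with food freely available. Plasma was taken from the abdominal aorta 24 h after the fifth dose and pooled. It was precipitated with acetonitrile, and the pellets were washed with 0.4 M TCA, 80% methanol and 30% ether/ethanol until washes were below twice background. Pellets were HCl-hydrolysed, and recovered radioactivity was counted by LSC.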

Data set [7] in a line: Drug excretion in po dosed rat urine dosed as [14C]CS-1036 assessed as 1,4-dideoxy-1,4-imino-D-arabinitol (M1) level up to 24 hrs. The arrangement: dosed compound name [14C]CS-1036. Conditions: in vivo. Format: ADME, organism-based.
Data set [8] is described as follows: Drug uptake in albino F344/DuCrlCrlj rat assessed as radioactivity in palmitic acid in adipose tissue homogenates at 10 mg/kg, po administered for 4 days by LC-MS/MS spectra analysis. Conditions: in vivo, 96 h.

Data on six compounds can be found in ChEMBL document CHEMBL3526002, “Tissue distribution and identification of radioactivity components at elimination phase after oral administration of [¹⁴C]CS-1036, an α-amylase inhibitor, to rats” (Drug Metab Dispos, 2013).

`N[C@@H](CC(=O)O)C(=O)O` [ASPARTIC ACID]: the Compound recovery in the data set on Plasma [1] is 18.5%. In the case of `C[C@H]1O[C@H](O[C@H]2[C@H](O)[C@@H](O)[C@@H](O[C@H]3[C@H](O)[C@@H](O)C(O)O[C@@H]3CO)O[C@@H]2CO)[C@H](O)[C@@H](O)[C@@H]1N[C@H]1C=C(CO)[C@@H](O)[C@H](O)[C@H]1O` (stereo not given in full) [ACARBOSE], the Fa in data set [2] is 1.7%.

For the compound `N[C@@H](CCC(=O)O)C(=O)O` [GLUTAMIC ACID], in the data set with Plasma [3], the Compound recovery came to 36.5%. For the compound `CCCCCCCC/C=C\CCCCCCCC(=O)O` [OLEIC ACID], in [4], the Compound recovery entry is “Active”.

For `OC[C@H]1NC[C@@H](O)[C@@H]1O`, the Drug metabolism entry with Intestine, in the data set with Plasma [5] and in the data set on Plasma [6] was “metabolite_detected” each time. The t1/2 in the data set with Rattus norvegicus was 48 min. For the same compound, the Compound recovery in data set [7] amounted to 5.3%. Consider `CCCCCCCCCCCCCCCC(=O)O` [PALMITIC ACID], for which, in data set [8], the Compound recovery result was “Active”.
